Measured values from ChEMBL document CHEMBL1143782, “Alpha-aminothiazole-gamma-aminobutanoic amides as potent, small molecule CCR2 receptor antagonists” (Bioorg Med Chem Lett, 2007).

How the values were obtained:
Format in all cases: cell-based
[1] = target: T1, C-C chemokine receptor type 2 (Homo sapiens, UniProt P41597); experiment: Displacement of [125I]MCP-1 from human CCR2 expressed in monocytes 1 uM
Target sequence in this assay (P41597 whole entry, looked up): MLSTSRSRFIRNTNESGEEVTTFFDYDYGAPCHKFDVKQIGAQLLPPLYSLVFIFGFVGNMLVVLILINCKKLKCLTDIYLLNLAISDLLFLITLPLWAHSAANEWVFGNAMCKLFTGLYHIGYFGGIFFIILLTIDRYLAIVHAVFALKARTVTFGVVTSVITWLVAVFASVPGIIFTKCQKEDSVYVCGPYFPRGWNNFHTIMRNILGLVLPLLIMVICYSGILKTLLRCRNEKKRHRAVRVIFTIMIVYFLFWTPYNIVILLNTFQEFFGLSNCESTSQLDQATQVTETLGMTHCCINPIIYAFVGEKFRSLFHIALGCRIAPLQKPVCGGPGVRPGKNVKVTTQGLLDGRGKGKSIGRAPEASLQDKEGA

[2] = target: T1, C-C chemokine receptor type 2; experiment: Displacement of [125I]MCP1 from human CCR2 expressed in monocytes
How it was run: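 Human CCR2 binding was read as inhibition of 125I-MCP-1 binding to monocyte cells stably transfected with CCR2. The assay was run in the presence of 0.5% BSA, using membranes of these cells.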
Target sequence in this assay (P41597 whole entry): as the sequence (P41597 whole entry, looked up) above

[3] = target: C-C chemokine receptor type 2 (Mus musculus, UniProt P51683); experiment: Displacement of [125I]MCP1 from mouse CCR2 expressed in monocytes
Sequence of C-C chemokine receptor type 2 (Mus musculus, UniProt P51683) (P51683 whole entry): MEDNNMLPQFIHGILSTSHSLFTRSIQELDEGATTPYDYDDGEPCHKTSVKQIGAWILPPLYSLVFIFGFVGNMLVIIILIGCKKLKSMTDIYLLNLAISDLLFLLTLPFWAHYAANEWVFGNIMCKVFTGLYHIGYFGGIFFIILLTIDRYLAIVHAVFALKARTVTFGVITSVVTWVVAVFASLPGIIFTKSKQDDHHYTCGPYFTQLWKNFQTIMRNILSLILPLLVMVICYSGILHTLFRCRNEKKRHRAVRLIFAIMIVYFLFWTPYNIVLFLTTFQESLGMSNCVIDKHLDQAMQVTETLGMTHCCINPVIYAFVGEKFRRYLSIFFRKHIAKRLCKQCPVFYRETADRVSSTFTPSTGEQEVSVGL

SMILES | inhibition [1] | IC50 [2] | IC50 [3]
COC(=O)Nc1nc([C@@H](CCN2CCC(c3ccccc3)CC2)C(=O)NCc2cc(C(F)(F)F)cc(C(F)(F)F)c2)cs1 | 85% | – | –
CNC(=O)Nc1nc([C@H](CCN2CCC3(C=Cc4ccccc43)CC2)C(=O)NCc2cc(C(F)(F)F)cc(C(F)(F)F)c2)cs1 | – | 0.8 nM | –
O=C(NCc1cc(C(F)(F)F)cc(C(F)(F)F)c1)[C@H](CCN1CCC(c2ccccc2)CC1)c1cscn1 | – | 229 nM | –
Nc1nc(C(CCN2CCC(c3ccc(F)cc3)CC2)C(=O)NCc2cc(C(F)(F)F)cc(C(F)(F)F)c2)cs1 (configuration not stated) | – | 9.1 nM | –
C[C@H]1CN(CCC(C(=O)NCc2cc(C(F)(F)F)cc(C(F)(F)F)c2)c2csc(N)n2)CCC12C=Cc1ccccc12 (some centres not stated) | – | 1.3 nM | –
C[C@H]1CN(CCC(C(=O)NCc2cc(C(F)(F)F)cc(C(F)(F)F)c2)c2csc(NC(=O)C3Cc4ccccc43)n2)CC[C@]12C=Cc1ccccc12 (some centres not stated) | – | 36 nM | 111 nM
C[C@H]1CN(CCC(C(=O)NCc2cc(C(F)(F)F)cc(C(F)(F)F)c2)c2csc(NC(=O)c3ccccc3)n2)CC[C@]12C=Cc1ccccc12 (some centres not stated) | – | 17 nM | 952 nM
N=C(N)Nc1nc(C(CCN2CCC(c3ccccc3)CC2)C(=O)NCc2cc(C(F)(F)F)cc(C(F)(F)F)c2)cs1 (configuration not stated) | – | 1.3 nM | –
Nc1nc(C(CCN2CCC(c3ccccc3)CC2)C(=O)NCc2cc(C(F)(F)F)cc(C(F)(F)F)c2)cs1 (configuration not stated) | – | 20 nM | –
CC(C(=O)Nc1nc(C(CCN2CC[C@]3(C=Cc4ccccc43)[C@@H](C)C2)C(=O)NCc2cc(C(F)(F)F)cc(C(F)(F)F)c2)cs1)c1ccccc1 (some centres not stated) | – | 74 nM | 517 nM
Nc1nc(C(CCN2CCCCC2)C(=O)NCc2cc(C(F)(F)F)cc(C(F)(F)F)c2)cs1 (configuration not stated) | 75% | – | –
O=CNc1nc(C(CCN2CCC(c3ccccc3)CC2)C(=O)NCc2cc(C(F)(F)F)cc(C(F)(F)F)c2)cs1 (configuration not stated) | – | 4 nM | –

The remaining lines, values ahead:

inhibition [1] | IC50 [2] | IC50 [3] | SMILES
– | 42 nM | – | CC(=O)Nc1nc([C@@H](CCN2CCC(c3ccccc3)CC2)C(=O)NCc2cc(C(F)(F)F)cc(C(F)(F)F)c2)cs1
– | 3.5 nM | – | CCC(=O)Nc1nc(C(CCN2CCC(c3ccccc3)CC2)C(=O)NCc2cc(C(F)(F)F)cc(C(F)(F)F)c2)cs1 (configuration not stated)
– | 30 nM | – | CNC(=O)Nc1nc([C@@H](CCN2CCC(c3ccccc3)CC2)C(=O)NCc2cc(C(F)(F)F)cc(C(F)(F)F)c2)cs1
– | 13 nM | – | CC(=O)Nc1nc(C(CCN2CCCCC2)C(=O)NCc2cc(C(F)(F)F)cc(C(F)(F)F)c2)cs1 (configuration not stated)
– | 3 nM | – | CNC(=O)Nc1nc(C(CCN2CCC(c3ccccc3)CC2)C(=O)NCc2cc(C(F)(F)F)cc(C(F)(F)F)c2)cs1 (configuration not stated)
– | 32.7 nM | – | CC(=O)Nc1nc(C(CCN2CCN(c3ccc(F)cc3)CC2)C(=O)NCc2cc(C(F)(F)F)cc(C(F)(F)F)c2)cs1 (configuration not stated)
– | 1.4 nM | – | CC(=O)Nc1nc([C@H](CCN2CCC3(C=Cc4ccccc43)CC2)C(=O)NCc2cc(C(F)(F)F)cc(C(F)(F)F)c2)cs1
– | 0.43 nM | – | CNC(=O)Nc1nc([C@H](CCN2CCC(c3ccccc3)CC2)C(=O)NCc2cc(C(F)(F)F)cc(C(F)(F)F)c2)cs1
– | 7.4 nM | – | CC(C)C(=O)Nc1nc(C(CCN2CCC(c3ccccc3)CC2)C(=O)NCc2cc(C(F)(F)F)cc(C(F)(F)F)c2)cs1 (configuration not stated)
– | 6.5 nM | – | CC(=O)Nc1nc([C@@H](CCN2CCC3(C=Cc4ccccc43)CC2)C(=O)NCc2cc(C(F)(F)F)cc(C(F)(F)F)c2)cs1
– | 183 nM | – | Cc1ccccc1N1CCN(CCC(C(=O)NCc2cc(C(F)(F)F)cc(C(F)(F)F)c2)c2csc(N)n2)CC1 (configuration not stated)
– | 14.5 nM | – | CC(=O)Nc1nc(C(CCN2CCN(c3ccccc3C)CC2)C(=O)NCc2cc(C(F)(F)F)cc(C(F)(F)F)c2)cs1 (configuration not stated)
